Counter-ions that a name gives are not always drawn.
Assays:
tubulin [1] = assay: Inhibition of [3H]halichondrin B binding to tubulin; design: species or system bovine; conditions: for Inhibition of binding of [3H]halichondrin B, % inhibition ± SD: 10 µM tubulin, 10 µM radiolabeled ligand
Summary of the method: (§1)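 Radioligand binding in 0.1 M MES (pH 6.9) with 0.5 mM MgCl2, 10 µM tubulin (1.0 mg/mL), 10 µM radiolabeled ligand and inhibitors at different concentrations. Ligands were mixed before tubulin was added, then incubated 15 min at around 20 °C. Duplicate aliquots were run through Sephadex G-50 superfine syringe columns equilibrated in 0.1 M MES-0.5 mM MgCl2 (pH 6.9). At least two experiments per condition.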

tubulin [2] = assay: Inhibition of [3H]vinblastine binding to tubulin; design: species or system bovine; conditions: for Inhibition of binding of [3H]vinblastine, % inhibition ± SD: 10 µM tubulin, 10 µM radiolabeled ligand
Summary of the method: as §1

bovine brain tubulin = assay: Inhibition of tubulin assembly; assay type: biochemical; conditions: for IC50: read-out: Inhibition of tubulin assembly IC50 ± SD, 10 µM bovine brain tubulin, 0.4 mM GTP, 30 °C, 20 min
Summary of the method: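 10 µM bovine brain tubulin in glutamate buffer was preincubated with varying test compound concentrations at 30 °C, then chilled to 0 °C. 0.4 mM GTP was added and the mixture rewarmed to 30 °C in a recording spectrophotometer. Assembly was followed as turbidity at 350 nm. IC50 is the concentration cutting assembly extent by 50% after 20 min.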

tubulin [3] = assay: Inhibition of [3H]dolastatin 10 binding to tubulin; design: species or system bovine; conditions: for Inhibition of binding of [3H]dolastatin 10, % inhibition ± SD: 10 µM tubulin, 10 µM radiolabeled ligand
Summary of the method: as §1

HT29 = assay: Antiproliferative assay; assay type: cell-based; conditions: Homo sapiens, HT-29, 72 h, read-out: In vitro cytotoxic activity IC50, HT29
[4] = system: HeLa, HT29, SEM, and Jurkat tumor cells; assay: Cytotoxicity on tumor cell panel; assay type: cell-based, human
Summary of the method: (§2)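 Cells from ATCC. Jurkat and SEM were grown in RPMI-1640, and HeLa and HT-29 in DMEM, each with 115 units/mL penicillin G, 115 µg/mL streptomycin and 10% FBS. 8 × 10³ cells/well were seeded 18 h ahead (37 °C, 5% CO2). The medium was then replaced with test compound at several concentrations (10 mM DMSO stock) for 72 h at 37 °C. MTT read-out was at 560 nm; IC50 is 50% proliferation inhibition.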

SEM cells = assay: Antiproliferative assay; assay type: cell-based; conditions: Homo sapiens, B-cell, 72 h, read-out: In vitro cytotoxic activity IC50, SEM
Summary of the method: as §2

Jurkat = assay: Antiproliferative assay; assay type: cell-based; conditions: Homo sapiens, 72 h, read-out: In vitro cytotoxic activity IC50, Jurkat
Summary of the method: as §2

HeLa = assay: Antiproliferative assay; assay type: cell-based; conditions: Homo sapiens, 72 h, read-out: In vitro cytotoxic activity IC50, HeLa

Row | SMILES | Inhibition of the binding of [3H]halichondrin B (in words) (tubulin [1]) | Inhibition of binding of [3H]halichondrin B, % inhibition ± SD (tubulin [1]; inhibitor 5 µM) [%] | Inhibition of binding of [3H]halichondrin B, % inhibition ± SD (tubulin [1]; inhibitor 20 µM) [%] | Inhibition of the binding of [3H]vinblastine (in words) (tubulin [2]) | Inhibition of binding of [3H]vinblastine, % inhibition ± SD (tubulin [2]; inhibitor 5 µM) [%] | Inhibition of binding of [3H]vinblastine, % inhibition ± SD (tubulin [2]; inhibitor 20 µM) [%] | Inhibition of tubulin assembly (in words) (bovine brain tubulin) | IC50 (bovine brain tubulin) [nM] | Inhibition of the binding of [3H]dolastatin 10 (in words) (tubulin [3]) | Inhibition of binding of [3H]dolastatin 10, % inhibition ± SD (tubulin [3]; inhibitor 5 µM) [%] | Inhibition of binding of [3H]dolastatin 10, % inhibition ± SD (tubulin [3]; inhibitor 20 µM) [%] | IC50 (HT29) [nM] | Cytotoxic activity (in words) [4] | IC50 (SEM cells) [nM] | IC50 (Jurkat) [nM] | IC50 (HeLa) [nM]
1 | CN[C@H](C(=O)N[C@H](C(=O)N(C)[C@H](/C=C(\C)C(=O)O)C(C)C)C(C)(C)C)C(C)(C)c1cn(C)c2ccccc12 [Compound 1, hemiasterlin] | active | 38 ± 4 | 92 ± 2 | active | 14 ± 4 | 66 ± 4 | active | 1300 ± 50 | active | 19 ± 7 | 89 ± 1 | – | – | – | – | –
2 | CN[C@H](C(=O)N[C@H](C(=O)N(C)[C@H](/C=C(\C)C(=O)O)C(C)C)C(C)(C)C)C(C)(C)c1ccccc1 [Compound 2, taltobulin] | active | 38 ± 6 | 63 ± 1 | active | 29 ± 9 | 60 ± 2 | active | 1200 ± 10 | active | 0 ± 0 | 30 ± 1 | 0.3 ± 0.1 | nanomolar IC50 values | 0.1 ± 0.05 | 0.2 ± 0.5 | 0.2 ± 0.1
3 | CN[C@H](C(=O)N[C@H](C(=O)N(C)c1cccc(C(=O)O)c1)C(C)C)C(C)(C)c1ccccc1.O=C(O)C(F)(F)F [Compound 3, 3-((S)-N,3 Dimethyl-2-((S)-3-methyl-2-(methylamino)-3-phenylbutanamido)butanamido) benzoic acid trifluoroacetate] | – | – | 0 ± 0 | – | – | 2 ± 1 | – | > 20000 | – | – | 7 ± 3 | 1900 ± 500 | – | > 10000 | 150 ± 20 | 4700 ± 500
4 | CN[C@H](C(=O)N[C@H](C(=O)N(C)c1cc(C(=O)O)ccc1C)C(C)C)C(C)(C)c1ccccc1.O=C(O)C(F)(F)F [Compound 4, 3-((S)-N,3-Dimethyl-2-((S)-3-methyl-2-(methylamino)-3-phenylbutanamido)butanamido)-4-methylbenzoic acid trifluoroacetate] | – | – | 3 ± 1 | – | – | 9 ± 1 | – | > 20000 | – | – | 0 ± 0 | 2700 ± 200 | – | > 10000 | 290 ± 50 | 5300 ± 600
5 | CN[C@H](C(=O)N[C@H](C(=O)N(C)c1cc(C(=O)O)ccc1OC)C(C)C)C(C)(C)c1ccccc1.O=C(O)C(F)(F)F [Compound 5, 3-((S)-N,3-Dimethyl-2-((S)-3-methyl-2-(methylamino)-3-phenylbutanamido)butanamido)-4-methoxybenzoic acid trifluoroacetate] | – | – | 0 ± 0 | – | – | 0 ± 0 | – | > 20000 | – | – | 8 ± 2 | > 10000 | – | > 10000 | > 10000 | > 10000
6 | CN[C@H](C(=O)N[C@H](C(=O)N(C)[C@H](c1nc(C(=O)O)co1)C(C)C)C(C)C)C(C)(C)c1ccccc1 [Compound 8, 2-((S)-1-((S)-N,3-Dimethyl-2-((S)-3-methyl-2-(methylamino)-3-phenylbutanamido)butanamido)-2-methylpropyl)oxazole-4-carboxylic acid trifluoroacetate] | – | – | – | – | – | – | – | – | – | – | – | > 10000 | – | > 10000 | > 10000 | > 10000

Reference: PMC4081462 (Molecular diversity, 2014)
